In ChEMBL document CHEMBL4118021, “Studies of TAK1-centered polypharmacology with novel covalent TAK1 inhibitors” (Bioorg Med Chem, 2017):
Each block holds one compound with its values, some of them ahead of it. Active and inactive are the calls of the source. The calls are words filed in the database; no cut-off is given here.

Key:
[1] = target: NUAK family SNF1-like kinase 2 (Homo sapiens) (UniProt Q9H093); assay: Inhibition of NuaK2 in human SKCO1 cells at 1 uM after 4 hrs using biotin labeled LVAIKSIR probe by mass-spectrometric analysis relative to control; format: cell-based
NUAK family SNF1-like kinase 2 (Homo sapiens), sequence (Q9H093 whole entry, the tested form may be a part): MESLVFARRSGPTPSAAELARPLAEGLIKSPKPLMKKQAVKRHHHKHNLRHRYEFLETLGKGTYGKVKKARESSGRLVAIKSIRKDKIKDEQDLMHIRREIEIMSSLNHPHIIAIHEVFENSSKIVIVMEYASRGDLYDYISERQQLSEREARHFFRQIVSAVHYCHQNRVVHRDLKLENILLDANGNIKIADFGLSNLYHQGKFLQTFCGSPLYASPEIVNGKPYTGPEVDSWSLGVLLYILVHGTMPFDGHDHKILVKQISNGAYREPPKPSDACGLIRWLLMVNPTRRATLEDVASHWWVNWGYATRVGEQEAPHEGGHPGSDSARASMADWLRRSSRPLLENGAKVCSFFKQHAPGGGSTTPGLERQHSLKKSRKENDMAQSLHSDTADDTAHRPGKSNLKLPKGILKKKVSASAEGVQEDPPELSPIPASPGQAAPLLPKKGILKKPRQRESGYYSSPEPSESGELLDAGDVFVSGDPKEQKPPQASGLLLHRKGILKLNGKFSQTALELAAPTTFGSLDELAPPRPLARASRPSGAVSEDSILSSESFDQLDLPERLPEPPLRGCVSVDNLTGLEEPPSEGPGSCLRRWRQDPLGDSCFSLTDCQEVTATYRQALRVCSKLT

[2] = target: Tyrosine-protein kinase JAK1 (Homo sapiens) (UniProt P23458); assay: Inhibition of JAK1 domain2 in human SKCO1 cells at 1 uM after 4 hrs using biotin labeled IGDFGLTKAIETDKEYYTVK probe by mass-spectrometric analysis relative to control; format: cell-based
NCI-H358 = assay: Antiproliferative activity against human NCI-H358 cells harboring KRAS G12C mutant after 72 hrs by CellTiter-Glo assay; format: functional, cell-based
Summary of the method: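 NCI-H23 or NCI-H358 cells seeded at 2000 cells/well and grown 48 h before drug. Varying doses were added and cells incubated 72 h. Viability was read as CellTiter-Glo luminescence, and growth-inhibition IC50 was calculated from dose-response curves.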

[3] = target: Cyclin-dependent kinase-like 2 (Homo sapiens) (UniProt Q92772); assay: Inhibition of human CDKL2 (1 to 327 residues) expressed in bacterial expression system assessed as enzyme activity at 10 uM by KINOMEScan assay relative to control; set-up: scale not given: the % may be the effect or the level left
Summary of the method: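 In vitro ATP-site competition binding assay (KinomeScan) across a panel of 456 kinases. Compound was tested at 1 and 10 μM. The read-out is the binding inhibition score relative to control.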

[4] = target: Receptor-type tyrosine-protein kinase FLT3 (Homo sapiens) (UniProt P36888); assay: Inhibition of human FLT3 (592 to 969 residues) expressed in bacterial expression system assessed as enzyme activity at 1 uM by KINOMEScan assay relative to control; set-up: scale not given: the % may be the effect or the level left
Summary of the method: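 In vitro ATP-site competition binding assay across a panel of 456 kinases, with compound tested at 1 and 10 μM.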

[5] = target: Actin-related protein 2 (Homo sapiens) (UniProt P61160); assay: Binding affinity to ACTR2 in human NCI-H358 cells at 1 uM by mass spectrometry based pull down assay; format: cell-based
Summary of the method: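 NCI-H23 or NCI-H358 cells were grown and lysed. Lysates were incubated overnight at 4 °C with 1 μM biotinylated covalent probe or DMSO, then pulled down on streptavidin beads. Proteins were run on polyacrylamide gels and stained with Coomassie. Bands were excised, digested and identified by mass spectrometry.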

[6] = target: Inter-alpha-trypsin inhibitor heavy chain H2 (Homo sapiens) (UniProt P19823); assay: Binding affinity to ITIH2 in human NCI-H358 cells at 1 uM by mass spectrometry based pull down assay; format: cell-based
[7] = target: Peroxiredoxin-6 (Homo sapiens) (UniProt P30041); assay: Binding affinity to PRDX6 in human NCI-H23 cells at 1 uM by mass spectrometry based pull down assay; format: cell-based
Peroxiredoxin-6 (Homo sapiens), sequence (P30041 whole entry): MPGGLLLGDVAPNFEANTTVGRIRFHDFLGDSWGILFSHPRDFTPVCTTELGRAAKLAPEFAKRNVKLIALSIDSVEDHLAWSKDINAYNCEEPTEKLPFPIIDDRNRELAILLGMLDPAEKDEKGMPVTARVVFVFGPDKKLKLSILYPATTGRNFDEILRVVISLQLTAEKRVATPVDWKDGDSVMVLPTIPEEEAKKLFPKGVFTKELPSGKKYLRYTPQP

[8] = target: Glutathione S-transferase kappa 1 (Homo sapiens) (UniProt Q9Y2Q3); assay: Binding affinity to GSTK1 in human NCI-H23 cells at 1 uM by mass spectrometry based pull down assay; format: cell-based
[9] = target: Deaminated glutathione amidase (Homo sapiens) (UniProt Q86X76); assay: Binding affinity to NIT1 in human NCI-H358 cells at 1 uM by mass spectrometry based pull down assay; format: cell-based
Deaminated glutathione amidase (Homo sapiens), sequence (Q86X76 whole entry): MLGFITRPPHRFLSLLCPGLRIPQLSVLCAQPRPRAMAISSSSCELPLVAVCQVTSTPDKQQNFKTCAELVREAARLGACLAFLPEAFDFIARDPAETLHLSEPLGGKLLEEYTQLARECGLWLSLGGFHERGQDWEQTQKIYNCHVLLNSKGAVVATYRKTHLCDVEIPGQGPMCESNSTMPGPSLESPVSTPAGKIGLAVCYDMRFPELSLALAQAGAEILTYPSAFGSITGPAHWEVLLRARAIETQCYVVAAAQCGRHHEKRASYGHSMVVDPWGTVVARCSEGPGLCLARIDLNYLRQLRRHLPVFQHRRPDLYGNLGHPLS

[10] = target: Glycogen synthase kinase-3 alpha (Homo sapiens) (UniProt P49840); assay: Binding affinity to GSK3A in human NCI-H358 cells at 1 uM by mass spectrometry based pull down assay; format: cell-based
[11] = target: Splicing factor 3B subunit 3 (Homo sapiens) (UniProt Q15393); assay: Binding affinity to SF3B3 in human NCI-H358 cells at 1 uM by mass spectrometry based pull down assay; format: cell-based
Splicing factor 3B subunit 3 (Homo sapiens), sequence (Q15393 whole entry): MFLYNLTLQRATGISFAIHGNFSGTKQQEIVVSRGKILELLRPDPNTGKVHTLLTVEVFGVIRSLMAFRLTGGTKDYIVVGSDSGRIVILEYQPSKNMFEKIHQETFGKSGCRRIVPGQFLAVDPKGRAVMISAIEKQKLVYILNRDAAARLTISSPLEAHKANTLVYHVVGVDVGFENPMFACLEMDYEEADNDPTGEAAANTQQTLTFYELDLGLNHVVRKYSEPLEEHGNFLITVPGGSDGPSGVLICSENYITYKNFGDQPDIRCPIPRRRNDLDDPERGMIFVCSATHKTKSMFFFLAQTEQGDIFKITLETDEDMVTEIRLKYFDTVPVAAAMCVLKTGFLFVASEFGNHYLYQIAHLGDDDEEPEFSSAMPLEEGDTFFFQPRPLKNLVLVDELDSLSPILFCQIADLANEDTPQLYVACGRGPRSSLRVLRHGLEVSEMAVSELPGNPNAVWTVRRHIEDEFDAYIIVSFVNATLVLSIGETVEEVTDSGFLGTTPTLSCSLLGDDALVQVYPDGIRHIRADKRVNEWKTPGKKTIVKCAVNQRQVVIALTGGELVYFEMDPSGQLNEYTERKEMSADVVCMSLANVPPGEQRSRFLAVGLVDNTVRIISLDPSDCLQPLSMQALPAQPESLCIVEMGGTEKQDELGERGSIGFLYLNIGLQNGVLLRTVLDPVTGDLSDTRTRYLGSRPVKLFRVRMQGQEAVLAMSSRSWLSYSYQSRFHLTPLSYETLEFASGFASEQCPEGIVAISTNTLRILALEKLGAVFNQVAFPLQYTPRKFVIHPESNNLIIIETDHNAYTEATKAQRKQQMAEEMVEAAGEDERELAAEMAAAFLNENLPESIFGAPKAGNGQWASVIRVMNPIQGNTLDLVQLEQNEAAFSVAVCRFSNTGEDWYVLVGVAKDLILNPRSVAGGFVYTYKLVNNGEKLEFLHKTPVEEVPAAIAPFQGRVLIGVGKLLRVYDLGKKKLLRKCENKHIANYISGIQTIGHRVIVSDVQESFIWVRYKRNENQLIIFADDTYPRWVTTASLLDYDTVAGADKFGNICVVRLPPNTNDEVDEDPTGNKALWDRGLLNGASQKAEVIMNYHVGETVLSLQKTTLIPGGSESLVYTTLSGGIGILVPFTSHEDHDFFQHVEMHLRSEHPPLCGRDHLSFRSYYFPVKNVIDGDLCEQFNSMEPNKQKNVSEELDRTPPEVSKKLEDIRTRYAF

[12] = target: DnaJ homolog subfamily A member 1 (Homo sapiens) (UniProt P31689); assay: Binding affinity to DNAJA1 in human NCI-H358 cells at 1 uM by mass spectrometry based pull down assay; format: cell-based
[13] = target: Dynamin-binding protein (Homo sapiens) (UniProt Q6XZF7); assay: Binding affinity to DNMBP in human NCI-H23 cells at 1 uM by mass spectrometry based pull down assay; format: cell-based
Dynamin-binding protein (Homo sapiens), sequence (Q6XZF7 whole entry): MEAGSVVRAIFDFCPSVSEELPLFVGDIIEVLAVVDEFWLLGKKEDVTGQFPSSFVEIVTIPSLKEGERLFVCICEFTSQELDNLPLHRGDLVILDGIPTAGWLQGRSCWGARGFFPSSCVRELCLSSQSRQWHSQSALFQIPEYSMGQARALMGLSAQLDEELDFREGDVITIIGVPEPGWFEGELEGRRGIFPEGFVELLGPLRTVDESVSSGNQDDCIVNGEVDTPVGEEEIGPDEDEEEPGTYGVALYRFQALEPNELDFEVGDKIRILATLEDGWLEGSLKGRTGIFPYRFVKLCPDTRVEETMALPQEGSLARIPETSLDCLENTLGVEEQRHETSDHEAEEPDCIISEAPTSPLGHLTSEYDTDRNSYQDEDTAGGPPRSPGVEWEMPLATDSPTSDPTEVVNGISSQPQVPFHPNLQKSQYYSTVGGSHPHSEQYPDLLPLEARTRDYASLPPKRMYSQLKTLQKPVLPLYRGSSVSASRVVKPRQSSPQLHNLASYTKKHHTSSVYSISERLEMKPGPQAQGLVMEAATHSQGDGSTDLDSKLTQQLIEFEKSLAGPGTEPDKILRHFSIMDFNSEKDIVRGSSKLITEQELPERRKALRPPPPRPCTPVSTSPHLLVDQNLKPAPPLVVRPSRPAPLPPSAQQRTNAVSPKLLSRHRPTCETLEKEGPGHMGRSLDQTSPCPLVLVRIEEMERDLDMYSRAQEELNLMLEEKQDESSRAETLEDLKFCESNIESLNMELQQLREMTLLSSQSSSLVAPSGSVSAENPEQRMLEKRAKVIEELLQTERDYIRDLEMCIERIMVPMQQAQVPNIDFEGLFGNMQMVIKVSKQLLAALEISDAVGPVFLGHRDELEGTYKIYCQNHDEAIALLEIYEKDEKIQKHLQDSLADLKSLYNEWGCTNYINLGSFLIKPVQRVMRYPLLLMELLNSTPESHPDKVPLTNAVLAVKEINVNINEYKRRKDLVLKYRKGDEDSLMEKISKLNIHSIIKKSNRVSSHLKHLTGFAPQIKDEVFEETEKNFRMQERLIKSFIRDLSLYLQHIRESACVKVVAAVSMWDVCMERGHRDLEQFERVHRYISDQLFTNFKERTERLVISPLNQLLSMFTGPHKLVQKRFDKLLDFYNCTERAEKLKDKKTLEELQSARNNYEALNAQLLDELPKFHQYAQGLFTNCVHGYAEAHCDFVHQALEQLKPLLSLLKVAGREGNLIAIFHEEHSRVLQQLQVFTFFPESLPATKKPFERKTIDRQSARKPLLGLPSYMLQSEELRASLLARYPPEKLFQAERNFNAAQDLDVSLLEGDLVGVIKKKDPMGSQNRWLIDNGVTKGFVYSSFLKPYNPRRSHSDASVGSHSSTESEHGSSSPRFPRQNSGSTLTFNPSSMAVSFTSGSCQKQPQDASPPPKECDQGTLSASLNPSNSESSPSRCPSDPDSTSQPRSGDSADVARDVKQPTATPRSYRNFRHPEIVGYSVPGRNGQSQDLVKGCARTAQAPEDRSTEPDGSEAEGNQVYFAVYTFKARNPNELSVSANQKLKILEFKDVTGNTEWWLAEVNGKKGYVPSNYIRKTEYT

[14] = target: T1, 80S Ribosome (Homo sapiens) (UniProt P08865+P42677+P62753+P15880+P23396+P61247+P62701+P22090+P46782+P62081+P62241+P46781+P46783+P62280+P25398+P62277+P62263+P62841+P62244+P62249+P08708+P62269+P39019+P60866+P63220+P62266+P62847+P62851+P62854+P62979+P62857+P62273+P62861+P39023+P36578+P46777+Q02878+P18124+P62424+P62917+P32969+P27635+P62906+P62913+P30050+P26373+P40429+P50914+P61313+P18621+Q07020+Q02543+P84098+P46778+P35268+P62829+P62750+P83731+P61254+P61353+P46776+P46779+P47914+P62888+P62899+P62910+P49207+P42766+P18077+Q9Y3U8+P83881+P61927+P61513+P63173+P62891+P62945+P05388+P05386); assay: Binding affinity to RPS10 in human NCI-H23 cells at 1 uM by mass spectrometry based pull down assay; format: cell-based
[15] = target: Pyruvate dehydrogenase E1 component subunit beta, mitochondrial (Homo sapiens) (UniProt P11177); assay: Binding affinity to PDHB in human NCI-H23 cells at 1 uM by mass spectrometry based pull down assay; format: cell-based
[16] = target: T1, 80S Ribosome (Homo sapiens); assay: Binding affinity to RPL26 in human NCI-H23 cells at 1 uM by mass spectrometry based pull down assay; format: cell-based
[17] = target: Protein disulfide-isomerase A4 (Homo sapiens) (UniProt P13667); assay: Binding affinity to PDIA4 in human NCI-H358 cells at 1 uM by mass spectrometry based pull down assay; format: cell-based
[18] = target: Ras-related protein Rab-22A (Homo sapiens) (UniProt Q9UL26); assay: Binding affinity to RAB22A in human NCI-H358 cells at 1 uM by mass spectrometry based pull down assay; format: cell-based
[19] = target: N-acetyl-D-glucosamine kinase (Homo sapiens) (UniProt Q9UJ70); assay: Binding affinity to NAGK in human NCI-H358 cells at 1 uM by mass spectrometry based pull down assay; format: cell-based
[20] = target: Monofunctional C1-tetrahydrofolate synthase, mitochondrial (Homo sapiens) (UniProt Q6UB35); assay: Binding affinity to MTHFD1L in human NCI-H23 cells at 1 uM by mass spectrometry based pull down assay; format: cell-based
Monofunctional C1-tetrahydrofolate synthase, mitochondrial (Homo sapiens), sequence (Q6UB35 whole entry): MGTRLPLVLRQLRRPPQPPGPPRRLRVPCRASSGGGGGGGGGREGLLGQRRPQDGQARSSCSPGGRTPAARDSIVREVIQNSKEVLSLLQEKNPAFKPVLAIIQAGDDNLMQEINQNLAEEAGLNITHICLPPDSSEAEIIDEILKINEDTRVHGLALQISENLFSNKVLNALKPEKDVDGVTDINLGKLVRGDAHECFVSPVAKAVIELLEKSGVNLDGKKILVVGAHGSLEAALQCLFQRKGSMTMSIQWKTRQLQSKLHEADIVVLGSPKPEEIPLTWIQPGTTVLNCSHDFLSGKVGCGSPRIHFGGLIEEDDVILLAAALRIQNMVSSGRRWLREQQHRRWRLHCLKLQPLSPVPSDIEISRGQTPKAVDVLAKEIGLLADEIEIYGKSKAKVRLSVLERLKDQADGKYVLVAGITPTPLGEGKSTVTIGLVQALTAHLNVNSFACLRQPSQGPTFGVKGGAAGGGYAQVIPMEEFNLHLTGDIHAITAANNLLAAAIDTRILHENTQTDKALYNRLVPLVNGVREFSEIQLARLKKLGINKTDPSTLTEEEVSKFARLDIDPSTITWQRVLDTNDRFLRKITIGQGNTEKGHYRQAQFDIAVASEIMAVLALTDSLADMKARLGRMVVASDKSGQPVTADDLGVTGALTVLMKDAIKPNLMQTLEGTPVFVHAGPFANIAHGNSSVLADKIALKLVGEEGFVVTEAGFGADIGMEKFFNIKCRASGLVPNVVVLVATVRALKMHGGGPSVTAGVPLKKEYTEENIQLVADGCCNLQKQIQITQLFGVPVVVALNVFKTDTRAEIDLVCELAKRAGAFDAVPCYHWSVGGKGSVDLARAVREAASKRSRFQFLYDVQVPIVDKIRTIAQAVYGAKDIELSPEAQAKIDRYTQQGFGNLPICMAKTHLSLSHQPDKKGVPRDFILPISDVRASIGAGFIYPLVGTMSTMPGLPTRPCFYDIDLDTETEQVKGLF

Plectin (Homo sapiens) = Plectin (Homo sapiens) (UniProt Q15149); assay: Binding affinity to PLEC in human NCI-H358 cells at 1 uM by mass spectrometry based pull down assay; format: cell-based
[21] = target: Small ribosomal subunit protein mS29 (Homo sapiens) (UniProt P51398); assay: Binding affinity to DAP3 in human NCI-H23 cells at 1 uM by mass spectrometry based pull down assay; format: cell-based
[22] = target: Nuclear receptor-binding factor 2 (Homo sapiens) (UniProt Q96F24); assay: Binding affinity to NRBF2 in human NCI-H23 cells at 1 uM by mass spectrometry based pull down assay; format: cell-based

Compound: C=CC(=O)Nc1ccccc1Nc1nc(Nc2ccc(N3CCN(C)CC3)cc2)ncc1Cl
inhibition [1]: 53.3%
inhibition [2]: 2.6%
Activity (NCI-H358): Active

Compound: COc1cc(O)c2c(c1)/C=C/C[C@H](O)[C@H](O)C(=O)/C=C\C[C@H](C)OC2=O
Activity [3]: 8.6%
Activity [4]: 4.2%

Activity [5]: Active
Activity [6]: Active
Activity [7]: Active
Activity [8]: Active
Activity [9]: Active
Activity [10]: Active
Activity [11]: Active
Activity [12]: Active
Activity [13]: Active
Activity [14]: Active
Activity [15]: Active
Activity [16]: Active
Activity [17]: Active
Activity [18]: Active
Activity [19]: Active
Activity [20]: Active
Activity (Plectin (Homo sapiens)): Active
Activity [21]: Active
Activity [22]: Active
Compound: C=CC(=O)Nc1ccccc1Nc1nc(Nc2ccc(N3CCN(CCOCCOCCOCCNC(=O)CCCC[C@@H]4SC[C@@H]5NC(=O)N[C@@H]54)CC3)cc2)ncc1Cl
